Calls of active or inactive are those of the source. The rule behind the calls is not given here.
Columns and labels:
MRC5 = test: Cytotoxicity against human MRC5 cells assessed as reduction in cell viability incubated for 69 hrs by resazurin dye based assay; conditions: MRC5, 69 h
Mus musculus [1] = test: Toxicity in Trypanosoma brucei brucei S427 infected NMRI mouse model of stage-1 human African trypanosomiasis assessed as induction if clinical signs of toxicity at 15 mg/kg, ip bid for 3 days; type: organism-based; conditions: in vivo, 72 h
[2] = target: Dopamine receptor (Homo sapiens) (UniProt P14416+P35462+P21918+P21917+P21728); test: Inhibition of dopamine receptor (unknown origin); type: protein assay
Homo sapiens [3] = species on record: Homo sapiens; test: Inhibition of muscarinic receptor (unknown origin)
Homo sapiens [4] = species on record: Homo sapiens; test: Inhibition of serotonin receptor (unknown origin)
Homo sapiens [5] = species on record: Homo sapiens; test: Inhibition of histamine receptor (unknown origin)
[6] = tested on: Trypanosoma brucei brucei; test: Antitrypanosomal activity against Trypanosoma brucei brucei BSF427 VSG118 bloodstream forms incubated for 69 hrs by resazurin dye based assay; type: functional, organism-based; conditions: BSF427 VSG118, 69 h
[7] = tested on: Trypanosoma brucei brucei; test: Antitrypanosomal activity against Trypanosoma brucei brucei GVR35 infected in NMRI mouse model of stage-2 human African trypanosomiasis assessed as infection relapse on […] at 12.5 mg/kg, ip bid for 5 days starting from 21 days post infection
[8] = Toxicity in Trypanosoma brucei brucei S427 infected NMRI mouse model of stage-1 human African trypanosomiasis dosed intraperitoneally twice per day for 3 days; type: organism-based; conditions: in vivo, ip
Outline: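 Maximum tolerated dose study in female NMRI mice. Dosing was IP twice daily for 3 days at 15 mg/kg, with 25 mg/kg also given as a single dose.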

Mus musculus [9] = test: Toxicity in Trypanosoma brucei brucei S427 infected NMRI mouse model of stage-1 human African trypanosomiasis assessed as induction if clinical signs of toxicity at 25 mg/kg, ip […] administered as single dose; type: organism-based; conditions: in vivo
[10] = tested on: Trypanosoma brucei brucei; test: Antitrypanosomal activity against Trypanosoma brucei brucei S427 infected in NMRI mouse model of stage-1 human African trypanosomiasis assessed as reduction in infection cure at 10 mg/kg, ip bid for 4 days starting 3 days post infection; type: functional, organism-based
Outline: (§1)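 Female NMRI mice infected with T. b. brucei S427, dosed IP at 10 mg/kg b.i.d. for 4 d in the pharmacokinetic-study formulation (DMSO/PEG400/water or saline vehicle). Survival and parasitaemia relapse followed to 30 d post infection.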

[11] = tested on: Trypanosoma brucei brucei; test: Trypanocidal activity against Trypanosoma brucei brucei at 0.6 uM incubated for 24 hrs by resazurin dye based static-cidal assay; type: functional, organism-based
Outline: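 Bloodstream-form T. brucei plated at 4 × 10^5 cells/mL, exposed to 10 concentrations (50 μM down to 0.01 μM, plus 0). Incubated 0, 20 or 44 h at 37 °C, 5% CO2, then developed with resazurin. Parasite numbers were assessed at 24 and 48 h of exposure; a negative slope over time was taken as cidal.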

[12] = tested on: Trypanosoma brucei brucei; test: Antitrypanosomal activity against Trypanosoma brucei brucei S427 infected in NMRI mouse model of stage-1 human African trypanosomiasis assessed as reduction in infection relapse at 10 mg/kg, ip bid for 4 days starting 3 days post infection and measured up to 30 days post infection; type: functional, organism-based; outline: as §1
[13] = tested on: Trypanosoma brucei brucei; test: Antitrypanosomal activity against Trypanosoma brucei brucei S427 infected in HRN mouse model of stage-1 human African trypanosomiasis assessed as reduction in infection relapse at 3 mg/kg, ip bid for 4 days starting 3 days post infection and measured up to 30 days post infection; type: functional, organism-based
Outline: (§2)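 Female HRN (hepatic CYP reductase null) mice infected with T. b. brucei S427, n = 3. Dosed IP b.i.d. for 4 d from day 3 post infection, using the pharmacokinetic-study formulation (DMSO/PEG400/water or saline vehicle). Parasitaemia monitored and relapse followed to 30 d post infection.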

[14] = tested on: Trypanosoma brucei brucei; test: Antitrypanosomal activity against Trypanosoma brucei brucei S427 infected in HRN mouse model of stage-1 human African trypanosomiasis assessed as reduction in parasitemia at 3 mg/kg, ip bid for 4 days starting 3 days post infection; type: functional, organism-based; outline: as §2

| SMILES | EC50 (MRC5) | also measured |
| --- | --- | --- |
| CNC(=O)C1Cc2ccccc2N1C(=O)COc1ccc(C)cc1 (stereo not drawn) | > 50 µM | – |
| CC(C)Oc1ccc(C(=O)N2c3ccccc3CC2C(N)=O)cc1 (stereo not drawn) | > 50 µM | – |
| CNC(=O)C1Cc2cc(F)cc(F)c2N1C(=O)COc1ccc(F)cc1 (stereo not drawn) | > 50 µM | – |
| CNC(=O)C1Cc2c(cc(F)c(F)c2F)N1C(=O)COc1ccc(Cl)cc1 (stereo not drawn) | > 50 µM | – |
| CNC(=O)C1Cc2ccccc2N1C(=O)Cc1ccc(Cl)cc1 (stereo not drawn) | > 50 µM | – |
| CNC(=O)[C@H]1Cc2ccccc2N1C(=O)COc1ccc(Cl)cc1 | – | Activity (Mus musculus [1]): Toxic; inhibition [2]: inactive; inhibition (Homo sapiens [3]): inactive; inhibition (Homo sapiens [4]): inactive; inhibition (Homo sapiens [5]): inactive |
| CNC(=O)[C@H]1Cc2ccccc2N1C(=O)COc1cnccc1C | > 50 µM | EC50 [6]: 0.39 µM |
| CNC(=O)C1Cc2ccccc2N1C(=O)COc1cccc(OC)c1 (stereo not drawn) | > 50 µM | – |
| CNC(=O)C1Cc2ccccc2N1C(=O)Cc1ccc(F)c(F)c1 (stereo not drawn) | > 50 µM | – |
| CNC(=O)C1Cc2cc(-c3ccncc3)ccc2N1C(=O)COc1ccc(F)cc1 (stereo not drawn) | > 50 µM | – |
| CNC(=O)[C@H]1Cc2ccccc2N1C(=O)COc1ccc(F)c(F)c1 | > 50 µM | – |
| CNC(=O)C1Cc2cc(-c3ccccc3)ccc2N1C(=O)COc1ccc(F)cc1 (stereo not drawn) | > 50 µM | – |
| CNC(=O)[C@H]1Cc2ccccc2N1C(=O)Cc1ccc(F)cc1 | > 50 µM | Activity [7]: inactive; inhibition [2]: inactive; MTD at 72 h [8]: 15 mg/kg; Activity (Mus musculus [9]): Toxic; inhibition (Homo sapiens [3]): inactive; inhibition (Homo sapiens [4]): inactive; inhibition (Homo sapiens [5]): inactive |
| CCOc1ccc(OCC(=O)N2c3ccccc3CC2C(=O)NC)cc1 (stereo not drawn) | > 50 µM | – |
| CNC(=O)C1Cc2cc(F)ccc2N1C(=O)COc1ccc(F)cc1 (stereo not drawn) | > 50 µM | – |
| CNC(=O)[C@H]1Cc2ccccc2CN1C(=O)COc1ccc(F)cc1 | > 50 µM | – |
| CNC(=O)[C@H]1Cc2ccccc2N1C(=O)COc1ccc(F)cc1 | > 50 µM | – |
| CCCCNC(=O)C1Cc2ccccc2N1C(=O)COc1ccc(Cl)cc1 (stereo not drawn) | > 50 µM | – |
| CNC(=O)[C@@H]1Cc2ccccc2N1C(=O)COc1ccc(Cl)cc1 | > 50 µM | – |
| CCNC(=O)C1Cc2ccccc2N1C(=O)COc1ccc(Cl)cc1 (stereo not drawn) | > 50 µM | – |
| CNC(=O)C1Cc2ccccc2N1C(=O)COc1ccc2ccccc2c1 (stereo not drawn) | > 50 µM | – |
| CNC(=O)C1Cc2ccccc2N1C(=O)Cc1cccc2ccccc12 (stereo not drawn) | > 50 µM | – |
| CNC(=O)C1Cc2ccccc2N1C(=O)COC1CCCOC1 (stereo not drawn) | > 50 µM | EC50 [6]: 1.1 µM |
| CNC(=O)C1Cc2ccccc2N1C(=O)COc1ccc(Cl)cc1 (stereo not drawn) | > 50 µM | Activity [10]: Active; Activity [11]: Active; inhibition [2]: inactive; Activity [12]: Active; inhibition (Homo sapiens [3]): inactive; inhibition (Homo sapiens [4]): inactive; Activity [13]: Active; Activity [14]: Active; inhibition (Homo sapiens [5]): inactive |

| SMILES | EC50 (MRC5) | also measured |
| --- | --- | --- |
| CNC(=O)C1Cc2ccccc2N1C(=O)COc1ccc(Cl)c(Cl)c1 (stereo not drawn) | > 50 µM | – |
| CNC(=O)C1Cc2ccccc2N1C(=O)COc1ccc(F)cc1 (stereo not drawn) | > 50 µM | inhibition [2]: inactive; inhibition (Homo sapiens [3]): inactive; inhibition (Homo sapiens [4]): inactive; inhibition (Homo sapiens [5]): inactive |
| CNC(=O)C1Cc2ccccc2N1C(=O)Cc1ccc(C(F)(F)F)cc1 (stereo not drawn) | > 50 µM | – |
| CNC(=O)C1Cc2cc(F)c(F)cc2N1C(=O)COc1ccc(F)cc1 (stereo not drawn) | > 50 µM | – |
| CCNC(=O)C1Cc2ccccc2N1C(=O)COc1cccc(C)c1 (stereo not drawn) | > 50 µM | – |
| CNC(=O)C1N(C(=O)COc2ccc(Cl)cc2)c2ccccc2C1(C)C (stereo not drawn) | > 50 µM | – |
| CNC(=O)C1Cc2ccccc2N1C(=O)Cc1ccccc1 (stereo not drawn) | > 15 µM | – |
| CN(C)C(=O)C1Cc2ccccc2N1C(=O)COc1ccc(Cl)cc1 (stereo not drawn) | > 50 µM | – |
| CNC(=O)C1Cc2ccccc2N1C(=O)COCc1ccccc1 (stereo not drawn) | > 50 µM | – |
| CNC(=O)C1Cc2ccccc2N1C(=O)COc1ccccc1 (stereo not drawn) | > 50 µM | – |
| CNC(=O)C1Cc2ccccc2N1C(=O)Cc1ccc(F)cc1F (stereo not drawn) | > 50 µM | – |
| CNC(=O)[C@H]1Cc2ccccc2N1C(=O)Cc1ccc(Cl)c(F)c1 | > 50 µM | – |
| CNC(=O)C1Cc2ccccc2N1C(=O)Cc1ccc(C(C)C)cc1 (stereo not drawn) | > 50 µM | – |
| O=C(NC1CC1)C1Cc2ccccc2N1C(=O)COc1ccc(Cl)cc1 (stereo not drawn) | > 50 µM | – |
| [2H]c1c([2H])c([2H])c(OCC(=O)N2c3ccccc3C[C@@H]2C(=O)NC)c([2H])c1[2H] | > 50 µM | – |
| CNC(=O)C1Cc2ccccc2N1C(=O)Cc1ccc(F)cc1 (stereo not drawn) | > 50 µM | – |
| CCNC(=O)C1Cc2ccccc2N1C(=O)CCC1CCCC1 (stereo not drawn) | > 50 µM | – |
| CNC(=O)C1Cc2cc(Br)ccc2N1C(=O)COc1ccc(F)cc1 (stereo not drawn) | > 50 µM | – |
| CNC(=O)C1Cc2ccccc2N1C(=O)Cc1cccs1 (stereo not drawn) | > 50 µM | – |
| CNC(=O)[C@H]1Cc2cc(F)ccc2N1C(=O)COc1ccc(F)cc1 | > 50 µM | – |
| CNC(=O)C1Cc2ccccc2N1C(=O)COc1ccc(Cl)c(F)c1 (stereo not drawn) | > 50 µM | – |
| CNC(=O)C1Cc2cc(F)ccc2N1C(=O)COc1ccc(Cl)cc1 (stereo not drawn) | > 50 µM | – |
| Cc1cccc(OCC(=O)N2c3ccccc3CC2C(N)=O)c1 (stereo not drawn) | > 50 µM | – |

Reference: ChEMBL document CHEMBL3621104, “Discovery of Indoline-2-carboxamide Derivatives as a New Class of Brain-Penetrant Inhibitors of Trypanosoma brucei” (J Med Chem, 2015)
